Measured values taken from ChEMBL document CHEMBL1138269, “Antimicrobial lexitropsins containing amide, amidine, and alkene linking groups” (J Med Chem, 2007).
Converted amounts (≈) assume the structure as drawn.

Experiments:
Type in all cases: functional
Staphylococcus aureus = assay: Antibacterial activity against methicillin-sensitive Staphylococcus aureus NCTC 6571
In short: (§1)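 Broth microdilution in Mueller-Hinton broth. Samples were dissolved in sterile water to 200 µg mL-1 as the working solution and doubling dilutions were made across rows. Plates were incubated at 37 °C and inspected visually, with resazurin added as growth indicator. MIC reported in µg mL-1.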

Enterococcus faecalis = assay: Antibacterial activity against Streptococcus faecalis NCTC 775; in short: as §1
[1] = test system: Mycolicibacterium fortuitum; assay: Antibacterial activity against Mycobacterium fortuitum NCTC 10394; in short: as §1
Aspergillus niger = assay: Antifungal activity against Aspergillus niger IMI 149007
In short: (§2)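 Antifungal microdilution in Sabouraud broth. Test sample at 200 µg mL-1 working solution in sterile water was serially doubled down successive rows. Incubation was at 25 °C, followed by visual growth check and addition of resazurin indicator. Read-out is MIC in µg mL-1.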

Candida albicans = assay: Antifungal activity against Candida albicans NCPF 3179; in short: as §2
[2] = Staphylococcus aureus, NCTC 6571, read-out: MIC
[3] = Enterococcus faecalis, NCTC 775, read-out: MIC
[4] = Candida albicans, read-out: MIC

| MIC (Staphylococcus aureus; [2]) [µg/mL] | MIC (Enterococcus faecalis; [3]) [µg/mL] | MIC [1] [µg/mL] | MIC (Aspergillus niger) [µg/mL] | MIC (Candida albicans; [4]) [µg/mL] | Structure (SMILES) | MIC (Staphylococcus aureus) [µg/mL] | MIC (Enterococcus faecalis) [µg/mL] | MIC (Candida albicans) [µg/mL] |
| --- | --- | --- | --- | --- | --- | --- | --- | --- |
| 13 (≈ 24.2 µM) | 50 (≈ 93 µM) | > 50 | 50 (≈ 93 µM) | > 50 | CC(=N)Nc1cc(C(=O)Nc2cc(C(=O)Nc3cc(C(=O)NCCCN(C)C)n(C)c3)n(C(C)C)c2)n(C)c1 | – | – | – |
| > 50 | > 50 | > 50 | 50 (≈ 77.8 µM) | 25 (≈ 38.9 µM) | CN(C)CCCNC(=O)c1cc(NC(=O)c2cc(NC(=O)c3cc(NC(=O)c4ccc(Cl)c(Cl)n4)cn3C)cn2C)cn1C | – | – | – |
| 50 (≈ 87.5 µM) | > 50 | > 50 | 50 (≈ 87.5 µM) | > 50 | CN(C)CCCNC(=O)c1cc(NC(=O)c2cc(NC(=O)c3cc(NC(=N)c4ccccc4)cn3C)cn2C)cn1C | – | – | – |
| > 50 | > 50 | > 50 | > 50 | > 50 | COc1cccc(C(=N)Nc2cc(C(=O)Nc3cc(C(=O)Nc4cn(CCCN(C)C)cn4)n(C)c3)n(C)c2)c1 | – | – | – |
| 50 (≈ 90 µM) | 50 (≈ 90 µM) | > 50 | 50 (≈ 90 µM) | > 50 | CC(=N)Nc1cc(C(=O)Nc2cc(C(=O)Nc3nc(C(=O)NCCCN(C)C)c(C(C)C)s3)n(C)c2)n(C)c1 | – | – | – |
| 50 (≈ 83.4 µM) | > 50 | > 50 | > 50 | > 50 | CC(C)n1cc(NC(=O)c2cc(NC(=N)c3ccccc3)cn2C)cc1C(=O)Nc1cc(C(=O)NCCCN(C)C)n(C)c1 | – | – | – |
| > 50 | > 50 | > 50 | > 50 | > 50 | COc1cccc(C(=O)Nc2cc(C(=O)Nc3cc(C(=O)Nc4cn(CCCN(C)C)cn4)n(C)c3)n(C)c2)c1 | – | – | – |
| > 50 | > 50 | > 50 | > 50 | > 50 | COc1ccc(C(=O)Nc2cc(C(=O)Nc3cc(C(=O)Nc4cn(CCCN(C)C)cn4)n(C)c3)n(C)c2)cc1 | – | – | – |
| 13 (≈ 25.5 µM) | 50 (≈ 98.1 µM) | > 50 | 50 (≈ 98.1 µM) | > 50 | CC(=N)Nc1cc(C(=O)Nc2cc(C(=O)Nc3cc(C(=O)NCCCN(C)C)n(C)c3)n(C)c2)n(C)c1 | – | – | – |
| 5 (≈ 9.21 µM) | 10 (≈ 18.4 µM) | 19 (≈ 35 µM) | 76 (≈ 140 µM) | 76 (≈ 140 µM) | CC(C)c1sc(NC(=O)c2cc(NC(=O)c3cc(NC=O)cn3C)cn2C)nc1C(=O)NCCCN(C)C | – | – | – |
| > 50 | > 50 | > 50 | > 50 | > 50 | CN(C)CCCn1cnc(NC(=O)c2cc(NC(=O)c3cc(NC=O)cn3C)cn2C)c1 | – | – | – |
| 25 (≈ 41.5 µM) | > 50 | > 50 | 25 (≈ 41.5 µM) | > 50 | COc1cccc(C(=N)Nc2cc(C(=O)Nc3cc(C(=O)Nc4cc(C(=O)NCCCN(C)C)n(C)c4)n(C)c3)n(C)c2)c1 | – | – | – |
| > 50 | > 50 | > 50 | 50 (≈ 82.4 µM) | 25 (≈ 41.2 µM) | CN(C)CCCNC(=O)c1cc(NC(=O)c2cc(NC(=O)c3cc(/C=C/c4ccc5ccccc5n4)cn3C)cn2C)cn1C | – | – | – |
| > 50 | > 50 | > 50 | > 50 | > 50 | CN(C)CCCn1cnc(NC(=O)c2cc(NC(=O)c3cc(NC(=O)c4cc5ccccc5cn4)cn3C)cn2C)c1 | – | – | – |

Further lines, the compound ahead of its results:

| Structure (SMILES) | MIC (Staphylococcus aureus; [2]) [µg/mL] | MIC (Enterococcus faecalis; [3]) [µg/mL] | MIC [1] [µg/mL] | MIC (Aspergillus niger) [µg/mL] | MIC (Candida albicans; [4]) [µg/mL] | MIC (Staphylococcus aureus) [µg/mL] | MIC (Enterococcus faecalis) [µg/mL] | MIC (Candida albicans) [µg/mL] |
| --- | --- | --- | --- | --- | --- | --- | --- | --- |
| CC(C)c1sc(NC(=O)c2cc(NC(=O)c3cc(NC(=O)c4cc5ccccc5cn4)cn3C)cn2C)nc1C(=O)NCCN1CCOCC1 | > 50 | > 50 | > 50 | > 50 | > 50 | – | – | – |
| CC(C)CCc1sc(NC(=O)c2cc(NC(=O)c3ccc(/C=C/c4cc5ccccc5nc4Cl)cc3)cn2C)nc1C(=O)NCCN1CCOCC1 | > 50 | > 50 | > 50 | > 50 | > 50 | – | – | – |
| CC(C)CCc1sc(NC(=O)c2cc(NC(=O)c3ccc(/C=C/c4ccc5ccccc5c4)cc3)cn2C)nc1C(=O)NCCN1CCOCC1 | > 50 | > 50 | > 50 | > 50 | > 50 | – | – | – |
| CC(=N)Nc1cc(C(=O)Nc2cc(C(=O)Nc3nc(C(=O)NCCCN(C)C)c(CCC(C)C)s3)n(C)c2)n(C)c1 | > 50 | > 50 | > 50 | > 50 | 50 (≈ 85.7 µM) | – | – | – |
| CC(C)CCc1sc(NC(=O)c2cc(NC(=O)c3ccc(/C=C/c4cnc5ccccc5c4)cc3)cn2C)nc1C(=O)NCCN1CCOCC1 | > 50 | > 50 | > 50 | > 50 | 50 (≈ 70.8 µM) | – | – | – |
| COc1cccc(C(=O)Nc2ccc(C(=O)Nc3cc(C(=O)Nc4cc(C(=O)NCCN5CCOCC5)n(C)c4)n(C)c3)cc2)c1 | > 50 | > 50 | > 50 | > 50 | > 50 | – | – | – |
| Cn1cc(NC(=O)c2cc(NC(=O)c3ccc(/C=C/c4nc5ccccc5o4)cc3)cn2C)cc1C(=O)NCCN1CCOCC1 (stereo in doubt; 72) | – | – | – | – | – | 3 (≈ 4.83 µM) | 3 (≈ 4.83 µM) | 50 (≈ 80.4 µM) |
| Cn1cc(NC(=O)c2cc(NC(=O)c3ccc(/C=C/c4ccc5ccccc5n4)cc3)cn2C)cc1C(=O)NCCN1CCOCC1 | 50 (≈ 79.1 µM) | > 50 | > 50 | > 50 | > 50 | – | – | – |
| COc1cccc(C(=N)Nc2cc(C(=O)Nc3cc(C(=O)Nc4nc(C(=O)NCCCN(C)C)c(CCC(C)C)s4)n(C)c3)n(C)c2)c1 | 3 (≈ 4.44 µM) | 13 (≈ 19.2 µM) | > 50 | > 50 | > 50 | – | – | – |
| CC(C)CCc1sc(NC(=O)c2cc(NC(=O)c3ccc(/C=C/c4ccc5ccccc5n4)cc3)cn2C)nc1C(=O)NCCN1CCOCC1 | > 50 | > 50 | > 50 | > 50 | > 50 | – | – | – |
| COc1cccc(C(=O)Nc2nc(C(=O)Nc3cc(C(=O)Nc4cc(C(=O)NCCC(=N)N)n(C)c4)n(C)c3)c(C(C)C)s2)c1 | 13 (≈ 20.5 µM) | 13 (≈ 20.5 µM) | > 50 | > 50 | > 50 | – | – | – |
| COc1cccc(C(=N)Nc2cc(C(=O)Nc3cc(C(=O)Nc4nc(C(=O)NCCCN(C)C)c(C(C)C)s4)n(C)c3)n(C)c2)c1 | 13 (≈ 20.1 µM) | 50 (≈ 77.2 µM) | > 50 | 50 (≈ 77.2 µM) | > 50 | – | – | – |
| CC(=N)Nc1cc(C(=O)Nc2cc(C(=O)Nc3cc(C(=O)NCCN4CCOCC4)n(C)c3)n(C)c2)n(C)c1 | 50 (≈ 93 µM) | > 50 | > 50 | 50 (≈ 93 µM) | > 50 | – | – | – |
| CC(C)n1cc(NC(=O)c2cc(NC(=O)c3ccc(Cl)c(Cl)n3)cn2C)cc1C(=O)Nc1cc(C(=O)NCCCN(C)C)n(C)c1 | 6 (≈ 8.95 µM) | 50 (≈ 74.6 µM) | > 50 | 50 (≈ 74.6 µM) | > 50 | – | – | – |
| Cn1cc(NC(=O)c2cc(NC(=O)c3ccc(NC(=O)c4cnc5ccccc5c4)cc3)cn2C)cc1C(=O)NCCN1CCOCC1 | > 50 | > 50 | > 50 | > 50 | > 50 | – | – | – |
| Cn1cc(NC(=O)c2cc(NC(=O)c3ccc(/C=C/c4ccc5ccccc5c4)cc3)cn2C)cc1C(=O)NCCN1CCOCC1 | 25 (≈ 39.6 µM) | > 50 | > 50 | > 50 | > 50 | – | – | – |
| Cn1cc(NC(=O)c2cc(NC(=O)c3ccc(/C=C/c4nc5ccccc5s4)cc3)cn2C)cc1C(=O)NCCN1CCOCC1 | 25 (≈ 39.2 µM) | 25 (≈ 39.2 µM) | > 50 | > 50 | > 50 | – | – | – |
